Measurements taken from ChEMBL document CHEMBL1806449, “A class of Trp-Trp-AA-OBzl: Synthesis, in vitro anti-proliferation/in vivo anti-tumor evaluation, intercalation-mechanism investigation and 3D QSAR analysis” (Eur J Med Chem, 2011).
pIC50: −log10 of the molar value. Peptide text beside a SMILES is read from it. * marks the point of attachment. OBn = c1ccc(CO*)cc1

Key:
[1] = system: CCRF S-180; assay: Antiproliferative activity against mouse S180 cells after 48 hrs by MTT assay; type: functional, cell-based; details: CCRF S-180, 48 h
[2] = system: K562; assay: Antiproliferative activity against human K562 cells after 48 hrs by MTT assay; type: functional, cell-based; details: K562, 48 h
[3] = system: B16; assay: Antiproliferative activity against mouse B16 cells after 48 hrs by MTT assay; type: functional, cell-based; details: B16, 48 h
[4] = system: H22; assay: Antiproliferative activity against mouse H22 cells after 48 hrs by MTT assay; type: functional, cell-based; details: H22, 48 h
[5] = system: HepG2; assay: Antiproliferative activity against human HepG2 cells after 48 hrs by MTT assay; type: functional, cell-based; details: HepG2, 48 h
[6] = system: Mus musculus; assay: Toxicity in ICR mouse xenografted with mouse S180 cells assessed as increase in spleen index at 8.9 umol/kg; type: organism-based, CCRF S-180; details: in vivo
Method in brief: (§1)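 S180-bearing male ICR mice (10–12 weeks; 1×10^7 cells s.c. right oxter; 12 per group), daily i.p. 8.9 µmol/kg for seven days starting 24 h after implantation; NS, cytarabine and doxorubicin controls; liver, brain, kidney weights, spleen index and body-weight gain recorded.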

[7] = system: CCRF S-180; assay: Antitumor activity against mouse S180 cells xenografted in ICR mouse assessed as tumor growth inhibition at 8.9 umol/kg, ip administered 1 day after tumor inoculation qd for 7 days; type: functional; details: CCRF S-180, ip, read-out: GI
Method in brief: (§2)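 Male ICR mice 10–12 weeks; S180 from ascites serially transplanted weekly; 1×10^7 viable cells in 0.2 ml NS implanted s.c. at right oxter; 24 h later randomized (10 per group); daily i.p. 8.9, 0.89 or 0.089 µmol/kg/day in 0.2 ml NS, 7 days; NS and cytarabine controls; sacrificed 24 h after last dose; inhibition % = [1−(Tw/Cw)]×100.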

[8] = system: Mus musculus; assay: Toxicity in ICR mouse xenografted with mouse S180 cells assessed as effect on liver weight at 8.9 umol/kg; type: organism-based, CCRF S-180; details: in vivo; method in brief: as §1
[9] = system: Mus musculus; assay: Toxicity in ICR mouse xenografted with mouse S180 cells assessed as effect on brain weight at 8.9 umol/kg; type: organism-based, CCRF S-180; details: in vivo; method in brief: as §1
[10] = system: Mus musculus; assay: Toxicity in ICR mouse xenografted with mouse S180 cells assessed as effect on kidney weight at 8.9 umol/kg; type: organism-based, CCRF S-180; details: in vivo; method in brief: as §1
[11] = system: Mus musculus; assay: Toxicity in ICR mouse xenografted with mouse S180 cells assessed as increase in body weight at 8.9 umol/kg; type: organism-based, CCRF S-180; details: in vivo; method in brief: as §1
[12] = system: Mus musculus; assay: Acute toxicity in ICR mouse assessed as tremors at 500 mg/kg, ip administered qd for 7 days; type: organism-based; set-up: dose 500 mg/kg, route intraperitoneal; details: in vivo, 168 h
[13] = system: Mus musculus; assay: Acute toxicity in ICR mouse assessed as twitch at 500 mg/kg, ip administered qd for 7 days; type: organism-based; set-up: dose 500 mg/kg, route intraperitoneal; details: in vivo, 168 h
[14] = system: Mus musculus; assay: Acute toxicity in ICR mouse assessed as jumping at 500 mg/kg, ip administered qd for 7 days; type: organism-based; set-up: dose 500 mg/kg, route intraperitoneal; details: in vivo, 168 h
[15] = system: Mus musculus; assay: Acute toxicity in ICR mouse assessed as tetanus at 500 mg/kg, ip administered qd for 7 days; type: organism-based; set-up: dose 500 mg/kg, route intraperitoneal; details: in vivo, 168 h
[16] = system: Mus musculus; assay: Acute toxicity in ICR mouse assessed as supination at 500 mg/kg, ip administered qd for 7 days; type: organism-based; set-up: dose 500 mg/kg, route intraperitoneal; details: in vivo, 168 h
[17] = system: Mus musculus; assay: Acute toxicity in ICR mouse assessed as mortality at 500 mg/kg, ip administered qd for 7 days; type: organism-based; set-up: dose 500 mg/kg, route intraperitoneal; details: in vivo, 168 h
[18] = system: Mus musculus; assay: Acute toxicity in ICR mouse assessed as apparent changes in any organ at 500 mg/kg, ip administered qd for 7 days; type: organism-based; set-up: dose 500 mg/kg, route intraperitoneal; details: in vivo, 168 h
[19] = Acute toxicity in ip dosed ICR mouse assessed as lethal dose; type: organism-based; details: in vivo
Method in brief: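 Male ICR mice, 24 weeks old, got a single i.p. injection of 500 mg/kg in 0.2 ml NS (normal saline). They were watched for 7 days for neurotoxic behaviour (tremor, twitch, jumping, tetanus, supination) and for death.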

[20] = system: Mus musculus; assay: Toxicity in ICR mouse xenografted with mouse S180 cells assessed as effect on liver weight at 2 umol/kg; type: organism-based, CCRF S-180; details: in vivo
[21] = system: CCRF S-180; assay: Antitumor activity against mouse S180 cells xenografted in ICR mouse assessed as tumor growth inhibition at 0.089 umol/kg, ip qd administered 1 day after tumor inoculation for 7 days; type: functional; details: CCRF S-180, ip, read-out: GI; method in brief: as §2
[22] = system: CCRF S-180; assay: Antitumor activity against mouse S180 cells xenografted in ICR mouse assessed as tumor growth inhibition at 0.89 umol/kg, ip administered 1 day after tumor inoculation qd for 7 days; type: functional; details: CCRF S-180, ip, read-out: GI; method in brief: as §2
[23] = system: Mus musculus; assay: Toxicity in ICR mouse xenografted with mouse S180 cells assessed as effect on brain weight at 2 umol/kg; type: organism-based, CCRF S-180; details: in vivo
[24] = system: Mus musculus; assay: Toxicity in ICR mouse xenografted with mouse S180 cells assessed as effect on kidney weight at 2 umol/kg; type: organism-based, CCRF S-180; details: in vivo
[25] = system: Mus musculus; assay: Toxicity in ICR mouse xenografted with mouse S180 cells assessed as increase in body weight at 2 umol/kg; type: organism-based, CCRF S-180; details: in vivo
[26] = system: Mus musculus; assay: Toxicity in ICR mouse xenografted with mouse S180 cells assessed as increase in spleen index at 2 umol/kg; type: organism-based, CCRF S-180; details: in vivo

| SMILES | pIC50 [1] | pIC50 [2] | pIC50 [3] | pIC50 [4] | pIC50 [5] | Activity [6] | inhibition in vivo at 8.9 µmol/kg [7] [%] | Activity [8] [g] | Activity [9] [g] | Activity [10] [g] | Activity [11] [g] | Activity [12] | Activity [13] | Activity [14] | Activity [15] | Activity [16] | Activity [17] | Activity [18] | LD50 [19] [mg/kg] | also measured |
| --- | --- | --- | --- | --- | --- | --- | --- | --- | --- | --- | --- | --- | --- | --- | --- | --- | --- | --- | --- | --- |
| CSCC[C@H](NC(=O)[C@H](Cc1c[nH]c2ccccc12)NC(=O)[C@@H](N)Cc1c[nH]c2ccccc12)C(=O)OCc1ccccc1 (H-Trp-Trp-Met-OBn) | 4.31 | 4.38 | 4.18 | 4.31 | 4.28 | 7.69 | 16.9 | 1.74 | 0.28 | 0.16 | 8.93 | Non-toxic | Non-toxic | Non-toxic | Non-toxic | Non-toxic | Non-toxic | Non-toxic | > 500 |  |
| N[C@@H](Cc1c[nH]c2ccccc12)C(=O)N[C@@H](Cc1c[nH]c2ccccc12)C(=O)N[C@@H](Cc1ccccc1)C(=O)OCc1ccccc1 (H-Trp-Trp-Phe-OBn) | 4.84 | 4.83 | 4.71 | 4.76 | 4.78 | 7.96 | 56.7 | 1.89 | 0.28 | 0.16 | 9.86 | Non-toxic | Non-toxic | Non-toxic | Non-toxic | Non-toxic | Non-toxic | Non-toxic | > 500 |  |
| N[C@@H](Cc1c[nH]c2ccccc12)C(=O)N[C@@H](Cc1c[nH]c2ccccc12)C(=O)N1CCC[C@H]1C(=O)OCc1ccccc1 (H-Trp-Trp-Pro-OBn) | 4.90 | 4.89 | 4.76 | 4.81 | 4.83 | 8.01 | 58 | 1.81 | 0.27 | 0.15 | 10.24 | Non-toxic | Non-toxic | Non-toxic | Non-toxic | Non-toxic | Non-toxic | Non-toxic | > 500 |  |
| N[C@@H](Cc1c[nH]c2ccccc12)C(=O)N[C@@H](Cc1c[nH]c2ccccc12)C(=O)N[C@@H](CO)C(=O)OCc1ccccc1 (H-Trp-Trp-Ser-OBn) | 4.38 | 4.38 | 4.26 | 4.33 | 4.33 | 7.59 | 18.1 | 1.73 | 0.28 | 0.16 | 9.95 | Non-toxic | Non-toxic | Non-toxic | Non-toxic | Non-toxic | Non-toxic | Non-toxic | > 500 |  |
| C[C@@H](O)[C@H](NC(=O)[C@H](Cc1c[nH]c2ccccc12)NC(=O)[C@@H](N)Cc1c[nH]c2ccccc12)C(=O)OCc1ccccc1 (H-Trp-Trp-Thr-OBn) | 4.93 | 4.92 | 4.80 | 4.85 | 4.86 | 8.21 | 61.2 | 1.81 | 0.3 | 0.15 | 9.99 | Non-toxic | Non-toxic | Non-toxic | Non-toxic | Non-toxic | Non-toxic | Non-toxic | > 500 |  |
| N[C@@H](Cc1c[nH]c2ccccc12)C(=O)N[C@@H](Cc1c[nH]c2ccccc12)C(=O)N[C@@H](Cc1ccc(O)cc1)C(=O)OCc1ccccc1 (H-Trp-Trp-Tyr-OBn) | 4.44 | 4.34 | 4.44 | 4.40 | 4.36 | 7.5 | 20.2 | 1.78 | 0.27 | 0.16 | 9.76 | Non-toxic | Non-toxic | Non-toxic | Non-toxic | Non-toxic | Non-toxic | Non-toxic | > 500 |  |
| Nc1ccn([C@@H]2O[C@H](CO)[C@@H](O)[C@@H]2O)c(=O)n1 [CYTARABINE] | 4.59 | 4.61 | 4.51 | 4.59 | 4.58 |  | 31.9 |  |  |  |  |  |  |  |  |  |  |  |  | Activity [20]: 1.62 g; inhibition in vivo at 0.089 µmol/kg [21]: 7.86%; inhibition in vivo at 0.89 µmol/kg [22]: 20.6%; Activity [23]: 0.29 g; Activity [24]: 0.16 g; Activity [25]: 7.12 g; Activity [26]: 7.5 |
| COc1cccc2c1C(=O)c1c(O)c3c(c(O)c1C2=O)C[C@@](O)(C(=O)CO)C[C@@H]3O[C@H]1C[C@H](N)[C@H](O)[C@H](C)O1 [DOXORUBICIN] | 4.53 | 4.76 | 4.67 | 4.44 | 4.76 |  | 48.2 |  |  |  |  |  |  |  |  |  |  |  |  | Activity [20]: 1.61 g; Activity [23]: 0.25 g; Activity [24]: 0.15 g; Activity [25]: 6.12 g; Activity [26]: 7.31 |
